# Measured values from ChEMBL document CHEMBL1146117, “Inhibitors of human mitotic kinesin Eg5: characterization of the 4-phenyl-tetrahydroisoquinoline lead series” (Bioorg Med Chem Lett, 2006).
# Tests used:
# [1] = target: T1, Kinesin-like protein KIF11 (Homo sapiens, UniProt P52732); test: Inhibition of Eg5 by ATPase assay; format: functional
# T1 sequence (P52732 whole entry): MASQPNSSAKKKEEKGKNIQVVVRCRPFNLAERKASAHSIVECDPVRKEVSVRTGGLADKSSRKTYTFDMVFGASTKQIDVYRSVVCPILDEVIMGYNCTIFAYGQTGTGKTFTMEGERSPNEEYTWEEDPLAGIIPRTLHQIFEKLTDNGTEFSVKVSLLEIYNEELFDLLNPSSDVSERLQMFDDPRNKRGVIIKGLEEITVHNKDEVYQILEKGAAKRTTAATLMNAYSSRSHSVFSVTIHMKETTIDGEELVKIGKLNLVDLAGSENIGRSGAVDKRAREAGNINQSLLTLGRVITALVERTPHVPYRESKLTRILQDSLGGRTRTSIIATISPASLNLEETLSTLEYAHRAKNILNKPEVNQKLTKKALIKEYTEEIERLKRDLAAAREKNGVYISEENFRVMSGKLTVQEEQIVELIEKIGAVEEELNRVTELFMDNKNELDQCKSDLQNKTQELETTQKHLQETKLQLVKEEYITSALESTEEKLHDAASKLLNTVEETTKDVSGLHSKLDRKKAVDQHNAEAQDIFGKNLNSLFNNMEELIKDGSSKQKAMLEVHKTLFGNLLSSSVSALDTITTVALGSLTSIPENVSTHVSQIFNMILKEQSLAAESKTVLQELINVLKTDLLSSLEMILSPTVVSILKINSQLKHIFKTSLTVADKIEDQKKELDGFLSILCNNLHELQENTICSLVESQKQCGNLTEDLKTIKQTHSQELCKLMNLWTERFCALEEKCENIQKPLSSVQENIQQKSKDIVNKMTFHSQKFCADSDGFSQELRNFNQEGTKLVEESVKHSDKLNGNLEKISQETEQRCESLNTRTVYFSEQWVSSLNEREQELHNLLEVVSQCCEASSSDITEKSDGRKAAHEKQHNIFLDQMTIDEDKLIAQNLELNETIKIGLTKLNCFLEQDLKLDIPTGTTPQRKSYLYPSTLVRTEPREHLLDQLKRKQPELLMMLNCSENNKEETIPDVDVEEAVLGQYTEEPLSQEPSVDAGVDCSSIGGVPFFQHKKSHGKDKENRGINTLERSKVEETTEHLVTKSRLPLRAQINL
# Summary of the method: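 Eg5 motor-domain protein ATPase activity read with a Kinase-Glo luminescent ATP kit. IC50 taken from dose–response curves of triplicate data points. Values are means ± SD of three independent experiments.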
# A2780 [2] = test: Antiproliferative activity against human A2780 cells; format: functional, cell-based
# Summary of the method: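 A2780 ovarian carcinoma cells were exposed to compound for 72 h. IC50 derived from dose–response curves of triplicate data points, reported as the mean ± SD of three independent experiments.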
# A2780 [3] = test: Mitotic index in A2780 cells at M phase at 0.257 uM; format: functional, Homo sapiens
# Summary of the method: (§1)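 A2780 cells were treated for 17 h at 0.257 or 0.328 µM, with nocodazole 0.1 µM as positive control and DMSO 0.08% as negative control. Cell-cycle profile (% G1, S, G2+M) and mitotic index (% cells in M phase) were quantified by flow cytometry.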
# A2780 [4] = test: Mitotic index in A2780 cells at M phase at 0.328 uM; format: functional, Homo sapiens; summary of the method: as §1
# A2780 [5] = test: Cell cycle arrest in A2780 cells by accumulation at S phase at 0.257 uM; format: functional, Homo sapiens; summary of the method: as §1
# DU-145 = test: Antiproliferative activity against human Du145 cells; format: functional, cell-based
# Summary of the method: (§2)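 Each tumour cell line in the panel was exposed to compound for 72 h, and IC50 was determined after that exposure.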
# A2780 [6] = test: Cell cycle arrest in A2780 cells by accumulation at S phase at 0.328 uM; format: functional, Homo sapiens; summary of the method: as §1
# P388 = test: Antiproliferative activity against mouse P388 cells; format: functional, cell-based; summary of the method: as §2
# CCRF-CEM = test: Antiproliferative activity against human CCRF-CEM cells; format: functional, cell-based; summary of the method: as §2
# A2780 [7] = test: Cell cycle arrest in A2780 cells by accumulation at G1 phase at 0.328 uM; format: functional, Homo sapiens; summary of the method: as §1
# LNCaP = test: Antiproliferative activity against human LNCaP cells; format: functional, cell-based; summary of the method: as §2
# M109 = test: Antiproliferative activity against mouse M109 cells; format: functional, cell-based; summary of the method: as §2
# SHP77 = test: Antiproliferative activity against human SHP77 cells; format: functional, cell-based; summary of the method: as §2
# NCI-H446 = test: Antiproliferative activity against human NCI-H446 cells; format: functional, cell-based; summary of the method: as §2
# MDA-MB-468 = test: Antiproliferative activity against human MDA-MB-468 cells; format: functional, cell-based; summary of the method: as §2
# A2780 [8] = test: Antiproliferative activity against human A2780-TAXR cells; format: functional, cell-based; summary of the method: as §2
# MDA-MB-231 = test: Antiproliferative activity against human MDA-MB-231 cells; format: functional, cell-based; summary of the method: as §2
# HCT-116 = test: Antiproliferative activity against human HCT116 cells; format: functional, cell-based; summary of the method: as §2
# A2780 [9] = test: Cell cycle arrest in A2780 cells by accumulation at G1 phase at 0.257 uM; format: functional, Homo sapiens; summary of the method: as §1
# A2780 [10] = test: Antiproliferative activity against human A2780S cells; format: functional, cell-based; summary of the method: as §2
# A2780 [11] = test: Cell cycle arrest in A2780 cells by accumulation at G2/M phase at 0.257 uM; format: functional, Homo sapiens; summary of the method: as §1
# A2780 [12] = test: Cell cycle arrest in A2780 cells by accumulation at G2/M phase at 0.328 uM; format: functional, Homo sapiens; summary of the method: as §1
# PC-3 = test: Antiproliferative activity against human PC3 cells; format: functional, cell-based; summary of the method: as §2
# SW-620 = test: Antiproliferative activity against human SW620 cells; format: functional, cell-based; summary of the method: as §2
# A2780 [13] = test: Cell cycle arrest in A2780 cells by accumulation at G1 phase at 0.1 uM; format: functional, Homo sapiens; summary of the method: as §1
# A2780 [14] = test: Cell cycle arrest in A2780 cells by accumulation at S phase at 0.1 uM; format: functional, Homo sapiens; summary of the method: as §1
# A2780 [15] = test: Mitotic index in A2780 cells at M phase at 0.1 uM; format: functional, Homo sapiens; summary of the method: as §1
# A2780 [16] = test: Cell cycle arrest in A2780 cells by accumulation at G2/M phase at 0.1 uM; format: functional, Homo sapiens; summary of the method: as §1
compound,measurement,setting,value
CNC(=O)N1Cc2c(ccc(C)c2C)C(c2ccccc2)C1 (stereo not given),IC50,[1],> 25 µM
Cc1ccc2c(c1C)CN(C(=O)N1CCOCC1)CC2c1ccccc1 (stereo not given),IC50,[1],22.3 µM
Cc1ccc2c(c1C)CN(C(C)C)CC2c1ccccc1 (stereo not given),IC50,[1],11 µM
same,IC50,A2780 [2],6.28 µM
CC(=O)N1Cc2c(ccc(C)c2C)C(c2ccccc2)C1 (stereo not given),IC50,[1],17.9 µM
Cc1ccc2c(c1C)CN(C(=O)c1ccccc1)CC2c1ccccc1 (stereo not given),IC50,[1],16.4 µM
same,IC50,A2780 [2],7.77 µM
COC(=O)N1Cc2c(ccc(C)c2C)C(c2ccccc2)C1 (stereo not given),IC50,[1],14.4 µM
CN(C)C(=O)N1Cc2c(Cl)cccc2C(c2cccc(O)c2)C1 (stereo not given),IC50,[1],> 25 µM
Cc1ccc2c(c1C)CN(C(=O)N(C)C)CC2c1cccc(C(F)(F)F)c1 (stereo not given),IC50,[1],13.2 µM
Cc1ccc2c(c1C)CN(CCCCN(C)C)CC2c1ccccc1 (stereo not given),IC50,[1],5.36 µM
same,IC50,A2780 [2],1.86 µM
COc1ccc2c(c1)CN(C(=O)N(C)C)CC2c1cccc(O)c1 (stereo not given),IC50,[1],0.617 µM
same,IC50,A2780 [2],0.402 µM
Cc1ccc2c(c1C)CN(CCc1ccccc1)CC2c1ccccc1 (stereo not given),IC50,[1],> 25 µM
Cc1ccc2c(c1C)CN(C(=O)N(C)C)C[C@@H]2c1cccc(O)c1,Activity,A2780 [3],39.3%
same,Activity,A2780 [4],52.2%
same,Activity,A2780 [5],11.8%
same,IC50,DU-145,0.484 µM
same,Activity,A2780 [6],5.9%
same,IC50,P388,0.46 µM
same,IC50,CCRF-CEM,0.282 µM
same,Activity,A2780 [7],3.1%
same,IC50,LNCaP,0.807 µM
same,IC50,M109,0.259 µM
same,IC50,SHP77,0.261 µM
same,IC50,NCI-H446,0.36 µM
same,IC50,MDA-MB-468,0.35 µM
same,IC50,A2780 [2],0.234 µM
same,IC50,A2780 [8],0.215 µM
same,IC50,MDA-MB-231,0.48 µM
same,IC50,HCT-116,0.259 µM
same,Activity,A2780 [9],9.1%
same,IC50,A2780 [10],0.267 µM
same,Activity,A2780 [11],73.2%
same,Activity,A2780 [12],84%
same,IC50,PC-3,0.223 µM
same,IC50,SW-620,0.466 µM
Cc1ccc2c(c1C)CN(CCCCN)CC2c1ccccc1 (stereo not given),IC50,[1],4.65 µM
same,IC50,A2780 [2],2.37 µM
Cc1ccc2c(c1C)CN(CCn1cccc1)CC2c1ccccc1 (stereo not given),IC50,[1],> 25 µM
CN(C)C(=O)N1Cc2cc(Cl)ccc2C(c2cccc(O)c2)C1 (stereo not given),IC50,[1],2.49 µM
same,IC50,A2780 [2],1.19 µM
CN(C)C(=O)N1Cc2c(Br)cccc2C(c2cccc(O)c2)C1 (stereo not given),IC50,[1],> 25 µM
COc1ccc2c(c1OC)CN(C(=O)N(C)C)CC2c1cccc(O)c1 (stereo not given),IC50,[1],12.8 µM
same,IC50,A2780 [2],2.92 µM
CN(C)C(=O)N1Cc2cc(F)ccc2C(c2cccc(O)c2)C1 (stereo not given),IC50,[1],> 25 µM
Cc1ccc2c(c1C)CN(CCCN(C)C)CC2c1ccccc1 (stereo not given),IC50,[1],8.88 µM
same,IC50,A2780 [2],3.24 µM
Cc1ccc2c(c1C)CN(C(=O)N(C)CCCN(C)C)CC2c1ccccc1 (stereo not given),IC50,[1],5.44 µM
same,IC50,A2780 [2],1.21 µM
Cc1ccc2c(c1C)CN(C(=O)N(C)C)CC2c1cccc(Cl)c1 (stereo not given),IC50,[1],3.48 µM
same,IC50,A2780 [2],3.02 µM
Cc1ccc2c(c1C)CN(C)CC2c1ccccc1 (stereo not given),IC50,[1],18.4 µM
same,IC50,A2780 [2],7.3 µM
CCN1Cc2c(ccc(C)c2C)C(c2ccccc2)C1 (stereo not given),IC50,[1],25.2 µM
same,IC50,A2780 [2],5.3 µM
Cc1ccc2c(c1C)CNCC2c1ccccc1 (stereo not given),IC50,[1],8.33 µM
same,IC50,A2780 [2],9.04 µM
Cc1ccc2c(c1C)CN(C(=O)N1CCCCC1)CC2c1ccccc1 (stereo not given),IC50,[1],12.8 µM
same,IC50,A2780 [2],2.83 µM
Cc1ccc2c(c1C)CN(CCCN)CC2c1ccccc1 (stereo not given),IC50,[1],3.06 µM
same,IC50,A2780 [2],2.42 µM
CN(C)C(=O)N1Cc2c(ccc(Cl)c2Cl)C(c2cccc(O)c2)C1 (stereo not given),IC50,[1],1.27 µM
same,IC50,A2780 [2],3.44 µM
Cc1ccc2c(c1C)CN(S(C)(=O)=O)CC2c1ccccc1 (stereo not given),IC50,[1],> 25 µM
Cc1ccc2c(c1C)CN(C(=O)N(C)C)CC2c1ccccc1 (stereo not given),IC50,[1],2.75 µM
same,IC50,A2780 [2],1.2 µM
Cc1ccc2c(c1C)CN(C(=O)N(C)C)CC2c1cccc(O)c1 (stereo not given),IC50,[1],0.306 µM
same,IC50,A2780 [2],0.376 µM
CCOC(=O)N1Cc2c(ccc(C)c2C)C(c2ccccc2)C1 (stereo not given),IC50,[1],> 25 µM
Cc1cccc2c1CN(C(=O)N(C)C)CC2c1cccc(O)c1 (stereo not given),IC50,[1],4.71 µM
same,IC50,A2780 [2],2.05 µM
CN(C)C(=O)N1Cc2ccccc2C(c2cccc(O)c2)C1 (stereo not given),IC50,[1],> 25 µM
Cc1ccc2c(c1C)CN(CCN)CC2c1ccccc1 (stereo not given),IC50,[1],2.27 µM
same,IC50,A2780 [2],2.31 µM
CN(C)C(=O)N1Cc2c(ccc3c2OCC3)C(c2cccc(O)c2)C1 (stereo not given),IC50,[1],0.639 µM
same,IC50,A2780 [2],0.235 µM
Cc1ccc2c(c1C)CN(C(N)=O)CC2c1ccccc1 (stereo not given),IC50,[1],> 25 µM
CN(C)C(=O)N1Cc2cc(I)ccc2C(c2cccc(O)c2)C1 (stereo not given),IC50,[1],0.317 µM
same,IC50,A2780 [2],0.363 µM
Cc1ccc2c(c1C)CN(C(=O)N(C)C)CC2c1ccc(O)cc1 (stereo not given),IC50,[1],> 25 µM
CN(C)C(=O)N1Cc2c(F)cccc2C(c2cccc(O)c2)C1 (stereo not given),IC50,[1],> 25 µM
COc1cccc2c1CN(C(=O)N(C)C)CC2c1cccc(O)c1 (stereo not given),IC50,[1],1.78 µM
same,IC50,A2780 [2],0.332 µM
Cc1ccc2c(c1)CN(C(=O)N(C)C)CC2c1cccc(O)c1 (stereo not given),IC50,[1],0.595 µM
same,IC50,A2780 [2],0.851 µM
CCc1cccc2c1CN(C(=O)N(C)C)CC2c1cccc(O)c1 (stereo not given),IC50,[1],0.344 µM
same,IC50,A2780 [2],0.186 µM
CN(C)C(=O)N1Cc2cc(Br)ccc2C(c2cccc(O)c2)C1 (stereo not given),IC50,[1],0.808 µM
same,IC50,A2780 [2],0.879 µM
COC(=O)Nc1nc2cc(C(=O)c3cccs3)ccc2[nH]1 [NOCODAZOLE],Activity,A2780 [13],12%
same,Activity,A2780 [14],15.7%
same,Activity,A2780 [15],23.7%
same,Activity,A2780 [16],62.1%
